Columns and labels:
MCF7 [1] = assay: Antiproliferative activity against human MCF7 cells at 1 uM after 48 to 72 hrs by MTT assay relative to control; format: functional
Procedure, shortened: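 Single-concentration screen in the MTT proliferation assay: log-phase cells seeded and allowed to adhere, exposed to compound at 1 µM for 48 h or 72 h, MTT added for 2-3 h, formazan dissolved in DMSO; percent inhibition versus control.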

A2780S = assay: Antiproliferative activity against human A2780S cells after 48 to 72 hrs by MTT assay; format: functional, cell-based
Procedure, shortened: (§1)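 Cells in log phase seeded and allowed to adhere, then exposed to graded compound concentrations for 48 h or 72 h; MTT added for a further 2-3 h, formazan dissolved in DMSO. IC50 taken from dose-response curves; mean ± SD of at least three independent experiments.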

A2780/Taxol = assay: Antiproliferative activity against human A2780T cells after 48 to 72 hrs by MTT assay; format: functional, cell-based; procedure, shortened: as §1
HUVEC = assay: Antiproliferative activity against HUVEC after 48 to 72 hrs by MTT assay; format: cell-based; conditions: Homo sapiens; procedure, shortened: as §1
MCF7 [2] = assay: Cell cycle arrest in human MCF7 cells assessed as accumulation at G0/G1 phase at 3 uM after 18 hrs by propidium iodide staining based flow cytometry (reference value: 45.22%); format: functional
MCF7 [3] = assay: Cell cycle arrest in human MCF7 cells assessed as accumulation at G0/G1 phase at 10 uM after 18 hrs by propidium iodide staining based flow cytometry (reference value: 45.22%); format: functional
MCF7 [4] = assay: Cell cycle arrest in human MCF7 cells assessed as accumulation at S phase at 10 uM after 18 hrs by propidium iodide staining based flow cytometry (reference value: 44.80%); format: functional
MCF7 [5] = assay: Cell cycle arrest in human MCF7 cells assessed as accumulation at G2/M phase at 10 uM after 18 hrs by propidium iodide staining based flow cytometry (reference value: 9.98%); format: functional
MCF7 [6] = assay: Cell cycle arrest in human MCF7 cells assessed as accumulation at G2/M phase at 30 uM after 18 hrs by propidium iodide staining based flow cytometry (reference value: 9.98%); format: functional
MCF7 [7] = assay: Cell cycle arrest in human MCF7 cells assessed as accumulation at S phase at 100 uM after 18 hrs by propidium iodide staining based flow cytometry (reference value: 44.80%); format: functional
MCF7 [8] = assay: Cell cycle arrest in human MCF7 cells assessed as accumulation at G2/M phase at 100 uM after 18 hrs by propidium iodide staining based flow cytometry (reference value: 9.98%); format: functional
MCF7 [9] = assay: Cell cycle arrest in human MCF7 cells assessed as accumulation at G2/M phase after 18 hrs by propidium iodide staining based flow cytometry; format: functional
MCF7 [10] = assay: Induction of apoptosis in human MCF7 cells assessed as viable cells at 3 uM after 48 hrs by annexin V-FITC/PI dual staining based flow cytometry (reference value: 77.8%); format: functional; conditions: MCF7, 48 h, read-out: Activity
MCF7 [11] = assay: Induction of apoptosis in human MCF7 cells assessed as late apoptotic cells at 3 uM after 48 hrs by annexin V-FITC/PI dual staining based flow cytometry (reference value: 11.1%); format: functional
MCF7 [12] = assay: Induction of apoptosis in human MCF7 cells assessed as viable cells at 10 uM after 48 hrs by annexin V-FITC/PI dual staining based flow cytometry (reference value: 77.8%); format: functional; conditions: MCF7, 48 h, read-out: Activity
MCF7 [13] = assay: Induction of apoptosis in human MCF7 cells assessed as early apoptotic cells at 10 uM after 48 hrs by annexin V-FITC/PI dual staining based flow cytometry (reference value: 11%); format: functional
MCF7 [14] = assay: Induction of apoptosis in human MCF7 cells assessed as late apoptotic cells at 10 uM after 48 hrs by annexin V-FITC/PI dual staining based flow cytometry (reference value: 11.1%); format: functional
MCF7 [15] = assay: Induction of apoptosis in human MCF7 cells assessed as viable cells at 30 uM after 48 hrs by annexin V-FITC/PI dual staining based flow cytometry (reference value: 77.8%); format: functional; conditions: MCF7, 48 h, read-out: Activity
MCF7 [16] = assay: Induction of apoptosis in human MCF7 cells assessed as late apoptotic cells at 30 uM after 48 hrs by annexin V-FITC/PI dual staining based flow cytometry (reference value: 11.1%); format: functional
MCF7 [17] = assay: Induction of apoptosis in human MCF7 cells assessed as viable cells at 100 uM after 48 hrs by annexin V-FITC/PI dual staining based flow cytometry (reference value: 77.8%); format: functional; conditions: MCF7, 48 h, read-out: Activity
MCF7 [18] = assay: Induction of apoptosis in human MCF7 cells assessed as necrotic cells at 100 uM after 48 hrs by annexin V-FITC/PI dual staining based flow cytometry (reference value: 0.16%); format: functional
NCI/ADR-RES [19] = assay: Induction of apoptosis in human MCF7/ADR cells assessed as early apoptotic cells at 3 uM after 48 hrs by annexin V-FITC/PI dual staining based flow cytometry (reference value: 2.72%); format: functional
NCI/ADR-RES [20] = assay: Induction of apoptosis in human MCF7/ADR cells assessed as viable cells at 10 uM after 48 hrs by annexin V-FITC/PI dual staining based flow cytometry (reference value: 89.8%); format: functional; conditions: read-out: Activity
NCI/ADR-RES [21] = assay: Induction of apoptosis in human MCF7/ADR cells assessed as early apoptotic cells at 10 uM after 48 hrs by annexin V-FITC/PI dual staining based flow cytometry (reference value: 2.72%); format: functional
NCI/ADR-RES [22] = assay: Induction of apoptosis in human MCF7/ADR cells assessed as early apoptotic cells at 30 uM after 48 hrs by annexin V-FITC/PI dual staining based flow cytometry (reference value: 2.72%); format: functional
NCI/ADR-RES [23] = assay: Induction of apoptosis in human MCF7/ADR cells assessed as necrotic cells at 30 uM after 48 hrs by annexin V-FITC/PI dual staining based flow cytometry (reference value: 2.43%); format: functional
NCI/ADR-RES [24] = assay: Induction of apoptosis in human MCF7/ADR cells assessed as necrotic cells at 100 uM after 48 hrs by annexin V-FITC/PI dual staining based flow cytometry (reference value: 2.43%); format: functional
MCF7 [25] = assay: Induction of apoptosis in human MCF7 cells assessed as late apoptotic cells after 48 hrs by annexin V-FITC/PI dual staining based flow cytometry; format: functional, cell-based
NCI-H460 = assay: Antitumor activity against human H460 cells xenografted in athymic nude Balb/C mouse assessed as tumor growth inhibition at 100 mg/kg, po administered 3 times per week measured on day 18 relative to control; format: functional; conditions: 432 h, read-out: TGI
Procedure, shortened: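 Nude mice (5-6 weeks old, female) implanted sc in right flank with 5 × 10^6 H460 cells in HBSS; at 100 mm3 tumours, randomised 6 per group to vehicle, oral 100 mg/kg three times weekly, or ip 30 mg/kg once weekly. Tumour volume by caliper every 2 days as (π/6) × length × width²; body weight recorded; inhibition from tumour weights versus control.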

Mus musculus = assay: Toxicity in athymic nude Balb/C mouse xenografted with human H460 cells assessed as effect on feeding behaviour at 100 mg/kg, po administered 3 times per week measured every 2 days; format: organism-based; conditions: in vivo, 48 h
Procedure, shortened: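 Nude mice, 5-to-6-week-old females, given 5 × 10^6 H460 cells sc in right flank in HBSS; at 100 mm3 tumour volume randomized, 6 per group. Vehicle; oral 100 mg/kg three times weekly; or ip 30 mg/kg once weekly. Toxicity signs and mortality observed daily; body weight measured every 2 days.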

Structure (SMILES): N#Cc1ccc(COc2cccc(/C=N/NC(=O)c3cc4c(cn3)[nH]c3ccccc34)c2)cc1
- inhibition at 1 µM (MCF7 [1]): 59.6%
- IC50 (A2780S): 3.02 µM
- IC50 (A2780/Taxol): 3.99 µM
- IC50 (HUVEC): 88.6 µM
- Activity (MCF7 [2]): 34.57%
- Activity (MCF7 [3]): 36.05%
- Activity (MCF7 [4]): 56.38%
- Activity (MCF7 [5]): 7.57%
- Activity (MCF7 [6]): 6.06%
- Activity (MCF7 [7]): 53.88%
- Activity (MCF7 [8]): 4.29%
- Activity (MCF7 [9]): Dose-dependent effect
- viability at 3 µM (MCF7 [10]): 66.8%
- Activity (MCF7 [11]): 17.6%
- viability at 10 µM (MCF7 [12]): 66.6%
- Activity (MCF7 [13]): 13.1%
- Activity (MCF7 [14]): 20.1%
- viability at 30 µM (MCF7 [15]): 50.9%
- Activity (MCF7 [16]): 28.8%
- viability at 100 µM (MCF7 [17]): 47.2%
- Activity (MCF7 [18]): 0.76%
- Activity (NCI/ADR-RES [19]): 2.44%
- viability at 10 µM (NCI/ADR-RES [20]): 70.1%
- Activity (NCI/ADR-RES [21]): 4.38%
- Activity (NCI/ADR-RES [22]): 4.85%
- Activity (NCI/ADR-RES [23]): 8.52%
- Activity (NCI/ADR-RES [24]): 9.14%
- Activity (MCF7 [25]): Dose-dependent effect
- inhibition in vivo at 100 mg/kg (NCI-H460): 17.2%
- Activity (Mus musculus): Non-Toxic
